{"source": "the M2OR odorant receptor database", "data": [{"test_system": "T1, A0A140T8K0", "T1 sequence (whole entry)": "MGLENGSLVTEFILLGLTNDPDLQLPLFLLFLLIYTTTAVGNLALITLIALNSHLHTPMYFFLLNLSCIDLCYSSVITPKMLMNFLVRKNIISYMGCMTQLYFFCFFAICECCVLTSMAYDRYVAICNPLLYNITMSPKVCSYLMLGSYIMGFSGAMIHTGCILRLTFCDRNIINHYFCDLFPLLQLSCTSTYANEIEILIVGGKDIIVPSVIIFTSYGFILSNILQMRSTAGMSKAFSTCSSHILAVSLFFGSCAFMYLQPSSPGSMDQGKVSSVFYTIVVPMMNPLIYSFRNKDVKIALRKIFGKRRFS", "settings": "stereoisomer not certain", "how_it_was_run": "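Transient luciferase assays in mammalian cell lines were common, though methods varied by source. The values come from published papers and their supplementary material, with extra details from the original authors when needed. Responsive refers to a measured signal the original authors judged statistically different from baseline, and non-responsive (inactive) to the remainder.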", "values": [{"smiles": "C=CC(C)=CCC=C(C)CCC=C(C)C", "odorant receptor agonist call": "inactive"}, {"smiles": "OCC=Cc1ccccc1", "odorant receptor agonist call": "inactive"}, {"smiles": "CC(CC=O)CCCC(C)(C)O", "note": "(stereo unspecified)", "odorant receptor agonist call": "inactive"}, {"smiles": "CCCCCCCCOC=O", "odorant receptor agonist call": "active"}, {"smiles": "OCCCCCCCCCO", "odorant receptor agonist call": "inactive"}, {"smiles": "CC(=O)OCCc1ccccc1", "odorant receptor agonist call": "inactive"}, {"smiles": "CC1(C)CC(=O)CC(=O)C1", "odorant receptor agonist call": "inactive"}, {"smiles": "CCC=CCCC=CC=O", "odorant receptor agonist call": "inactive"}, {"smiles": "CCC(C)O", "note": "(stereo unspecified)", "odorant receptor agonist call": "inactive"}, {"smiles": "C=CC(=C)CCC=C(C)CCC=C(C)C", "odorant receptor agonist call": "inactive"}, {"smiles": "CCSSCC", "odorant receptor agonist call": "inactive"}, {"smiles": "CCN(CC)CC", "odorant receptor agonist call": "inactive"}, {"smiles": "CC=CC(=O)C1=C(C)CCCC1(C)C", "odorant receptor agonist call": "inactive"}, {"smiles": "O=C(O)CCCCCCCCC(=O)O", "odorant receptor agonist call": "active"}, {"smiles": "CSSCc1ccco1", "odorant receptor agonist call": "inactive"}, {"smiles": "CCc1ccc(O)cc1", "odorant receptor agonist call": "inactive"}, {"smiles": "Cc1ccc(C(C)C)c(O)c1", "odorant receptor agonist call": "inactive"}, {"smiles": "CSSSC", "odorant receptor agonist call": "inactive"}, {"smiles": "CCOC(=O)C(C)CC", "note": "(stereo unspecified)", "odorant receptor agonist call": "inactive"}, {"smiles": "Cc1ccc(OC(=O)C(C)C)cc1", "odorant receptor agonist call": "inactive"}, {"smiles": "CC(C)=CCCC(C)=CCOC(=O)C(C)C", "odorant receptor agonist call": "inactive"}, {"smiles": "CCCCC=O", "odorant receptor agonist call": "inactive"}, {"smiles": "O=C(O)C1CCC1", "odorant receptor agonist call": "inactive"}, {"smiles": "CC1CC=CCCCCCCCCCC(=O)C1", "note": "(stereo unspecified)", "odorant receptor agonist call": "inactive"}, {"smiles": "OCCc1ccccc1", "odorant receptor agonist call": "inactive"}, {"smiles": "CCCCCCCCCC=CC=O", "odorant receptor agonist call": "inactive"}, {"smiles": "CCCCCC(C=O)=Cc1ccccc1", "odorant receptor agonist call": "inactive"}, {"smiles": "C=C(C)C1CCC2(C)OC2C1", "note": "(stereo unspecified)", "odorant receptor agonist call": "inactive"}, {"smiles": "CC(C)CS", "odorant receptor agonist call": "inactive"}, {"smiles": "O=C([O-])CCCCCCCC(=O)[O-].[H+].[H+]", "odorant receptor agonist call": "inactive"}, {"smiles": "CC(=O)C1(C)CC2=C(CCCC2(C)C)CC1C", "note": "(stereo unspecified)", "odorant receptor agonist call": "inactive"}, {"smiles": "CCCCCOC(=O)CC", "odorant receptor agonist call": "inactive"}, {"smiles": "C=C1C2CCC(C2)C1(C)C", "note": "(stereo unspecified)", "odorant receptor agonist call": "inactive"}, {"smiles": "COc1nccnc1C", "odorant receptor agonist call": "inactive"}, {"smiles": "CCCCCCC=CC=O", "odorant receptor agonist call": "inactive"}, {"smiles": "O=C([O-])CCCCCCC(=O)[O-].[H+].[H+]", "odorant receptor agonist call": "inactive"}]}]}
